ChEMBL document CHEMBL1148911, “Ardisinones A-E, novel diarylundecanones from Ardisia arborescens” (J Nat Prod, 2004)
Calls of active or inactive are those of the source.

Key:
Format in all cases: functional, organism-based
Staphylococcus aureus = test: Antibacterial activity against Staphylococcus aureus after 24 hrs by disk diffusion assay
Outline: (§1)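 Agar disk diffusion. Each organism was grown on agar medium, and plates were inoculated by spreading a spore or cell suspension evenly over the agar surface to give confluent growth. Compound-loaded disks were applied, and the zone of inhibition around each disk was measured at 24 and 48 h.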

Candida albicans = test: Antibacterial activity against Candida albicans after 48 hrs by disk diffusion assay; outline: as §1
Aspergillus niger = test: Antibacterial activity against Aspergillus niger after 48 hrs by disk diffusion assay; outline: as §1
Escherichia coli = test: Antibacterial activity against Escherichia coli after 24 hrs by disk diffusion assay; outline: as §1
[1] = system: Mycolicibacterium smegmatis; test: Antibacterial activity against Mycobacterium smegmatis after 24 hrs by disk diffusion assay; outline: as §1
Bacillus subtilis = test: Antibacterial activity against Bacillus subtilis after 24 hrs by disk diffusion assay; outline: as §1

Measured: Activity

COc1cc(O)c(C(=O)CCCCCCCCCCc2c(O)cccc2OC(C)=O)c(O)c1
inactive: all assays above

COc1cc(O)c(C(=O)CCCCCCCCCCc2c(O)cccc2O)c(O)c1
inactive: all assays above
